Results as given in paper PMC6129214 (Nature medicine, 2018).

How the values were obtained:
platelet aggregation [1] = assay: Direct incubation of inhibitor with mouse PRP, platelet aggregometry; assay type: cell-based, mice; conditions: 20 µM, with or without ADP
platelet aggregation [2] = assay: Mouse ex vivo platelet aggregometry in PRP; conditions: ADP 1 μM, choline-supplemented mice
Method in brief: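 Mice on a choline-supplemented (1% w/w) or control diet, with or without test compound in the diet (0.006% or 0.06% w/w, 2 weeks), are anaesthetized with ketamine 100 mg/kg and xylazine 10 mg/kg. Blood is drawn and PRP aggregation to 1 μM ADP is recorded as % of maximum amplitude per mouse. Plasma TMAO is also measured.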

[3] = system: carotid artery thrombus formation; assay: FeCl3-induced carotid artery injury thrombosis model; assay type: in vivo, mice; conditions: DMB 1.3% v/v; 0.06% IMC or 0.006% FMC in diet
plasma TMAO = assay: Plasma TMAO levels; assay type: in vivo; conditions: mice on a choline-supplemented diet, data not shown

| SMILES | effect of direct incubation on platelet aggregometry responses, mouse PRP (platelet aggregation [1]) | effect on choline diet-enhanced ADP-dependent platelet aggregation in PRP (platelet aggregation [2]) | effect on choline diet-induced rise in TMAO and in vivo rate of clot formation [3] | effect on plasma TMAO levels in vivo (plasma TMAO) |
| --- | --- | --- | --- | --- |
| CC(C)(C)CCO [DMB, 3,3-dimethyl-1-butanol] | no effects | significantly reduced | attenuated |  |
| Oc1ccc(/C=C/c2cc(O)cc(O)c2)cc1 [Resveratrol] |  |  |  | showed no effect |
